# Assay results collected from several papers.
# Compare with care: the assays were run in different laboratories.
# Target: Protein kinase C theta type (PRKCQ, Homo sapiens, UniProt Q04759)
SMILES,observed,action,technique,concentration,measurement,result
CC(C)(C)c1nc(-c2cccc(NS(=O)(=O)c3c(F)cccc3F)c2F)c(-c2ccnc(N)n2)s1,enzyme activity,inhibitor,radiometric,1 µM,remaining activity,120%
CO[C@@H](C)c1c(Nc2ccc([C@@H](N(C)C(=O)C3CCS(=O)(=O)CC3)C(F)(F)F)cc2)cnc2cc(Cl)nn12,cell-free assay,,competition with immobilised ligand,1 µM,remaining binding,98%
F[C@@H]1CCN(c2nccc(-c3cnn4ncccc34)n2)C1,binding,,,1 µM,remaining binding,100%
COc1cc2c(Nc3ccc(Br)cc3F)ncnc2cc1OCC1CCN(C)CC1,cell-free assay,,,0.5 µM,remaining signal,100%
CC/C(=N\NC(=O)NCc1cccc(O)c1)c1ccc(O)c(C)c1O,enzyme activity,inhibitor,,0.1 µM,inhibition,12.2%
C=CC(=O)Nc1cc(Nc2nccc(Nc3cc(Cl)c(F)cc3C(C)(C)O)n2)c(OC)cc1N1CC[C@@H](N(C)C)C1,enzyme activity,inhibitor,,1 µM,inhibition,17%
Cc1ccc(Nc2nccc(N(C)c3ccc4c(C)n(C)nc4c3)n2)cc1S(N)(=O)=O,enzyme activity,inhibitor,,10 µM,inhibition,-3%
CN(C)C1CCN(CC#Cc2nn(C3CCCC3)c3nc(NCc4ccccc4)ncc23)C1 (stereo not shown),enzyme activity,inhibitor,FRET,0.1 µM,inhibition,-1%
CCCS(=O)(=O)Nc1ccc(F)c(C(=O)c2c[nH]c3ncc(-c4ccc(Cl)cc4)cc23)c1F,enzyme activity,inhibitor,,1 µM,inhibition,< 10%
O=C(O)c1cc(-c2ccc(C3CCNCC3)cc2)c2ccc(-c3ccc(C(F)(F)F)cc3)cc2c1,cell-free assay,,competition with immobilised ligand,1 µM,remaining binding,100%
Cn1cnc(Br)c1C1=CN(c2ncnc3[nH]cnc23)CCS1,enzyme activity,inhibitor,radiometric,2 µM,inhibition,97.9%
CNCc1ccc(-c2cc(-c3nc(-c4ccc(S(=O)(=O)C(C)C)cc4)cnc3N)on2)cc1,enzyme activity,inhibitor,,0.4 µM,inhibition,0%
Nc1ncnc2occ(-c3ccc(NC(=O)Nc4cc(C(F)(F)F)ccc4F)cc3)c12,cell-free assay,,,20 µM,remaining signal,13%
CN1CC(Oc2cnc(C#N)cc2-c2ccn3nc(NC(=O)C4CC4)cc3c2)C1,enzyme activity,inhibitor,,1 µM,inhibition,-2%
N#CCCc1ccc2c(c1)-c1[nH]c3ccc([N+](=O)[O-])cc3c1CC(=O)N2,cell-free assay,,,0.5 µM,remaining signal,111%
Cn1nc(C(F)(F)F)cc1-c1cnc(N2CCc3cc(S(=O)(=O)Nc4c(F)cc(Cl)cc4F)cc(N4CCCC4=O)c32)nc1,cell-free assay,,competition with immobilised ligand,1 µM,remaining binding,100%
Cc1sc(C(=O)NC2COC2)cc1-n1cc(NC(=O)Nc2c(F)cccc2Cl)cn1,enzyme activity,inhibitor,,10 µM,remaining activity,96.9%
Cc1ccc(NC(=O)c2ccc(C)c(C(F)(F)F)c2)cc1C#Cc1nn(C2CCC(O)CC2)c2ncnc(N)c12 (stereo not shown),cell-free assay,,,10 µM,remaining signal,103%
CC[C@H](CO)Nc1nc(NCc2ccccc2)c2ncn(C(C)C)c2n1,cell-free assay,,,0.5 µM,remaining signal,90%
C[C@@H](N)[C@H]1CC[C@H](C(=O)Nc2ccncc2)CC1,enzyme activity,inhibitor,TR-FRET,10 µM,inhibition,82.7%
CNC(=O)c1cc(Oc2ccc(NC(=O)Nc3ccc(Cl)c(C(F)(F)F)c3)cc2)ccn1,enzyme activity,inhibitor,,10 µM,inhibition,-12%
CNCc1ccccc1-c1csc([C@H](C)Nc2nc(C)nc3cc(OC)c(OC)cc23)c1,cell-free assay,,competition with immobilised ligand,1 µM,remaining binding,100%
CS(=O)(=O)CCNCc1ccc(-c2ccc3ncnc(Nc4ccc(OCc5cccc(F)c5)c(Cl)c4)c3c2)o1,cell-free assay,,,0.5 µM,remaining signal,72.4%
COc1ccc2c(c1)O[C@H](c1ccc(OC)c(OC)c1)C[C@@H]2NC(=O)C1(c2ccc3c(c2)OC(F)(F)O3)CC1,cell-free assay,,competition with immobilised ligand,1 µM,remaining binding,100%
O=C(Nc1cnn(-c2csc(C(=O)NC3COC3)c2)c1)Nc1ccccc1Cl,enzyme activity,inhibitor,,5 µM,remaining activity,114%
O=C(NCCCC1CCCCC1)c1ccc(CNC(=O)c2cnn(-c3ccccc3)c2C(F)(F)F)cc1,cell-free assay,,competition with immobilised ligand,0.1 µM,remaining binding,100%
CC(C)(O)[C@H]1CC[C@H](Nc2ccc3ncc(-c4cccc(C(F)(F)F)c4)n3n2)CC1,enzyme activity,inhibitor,,1 µM,remaining activity,86.1%
CS(=O)(=O)c1cc(C2(NC(=O)c3cncc4c3cnn4-c3ccc(F)cc3)CC2)ccn1,cell-free assay,,competition with immobilised ligand,1 µM,remaining binding,99%
CC(C)c1ccc(NC(=O)c2cccs2)c(-c2nc3ccccc3[nH]c2=O)c1,enzyme activity,inhibitor,,1 µM,activity vs control,83%
CC1=C(C#N)[C@@H](c2ccc3[nH]nc(C)c3c2)C(C#N)=C(c2ccc(Cl)cc2)N1,cell-free assay,,competition with immobilised ligand,1 µM,remaining binding,100%
COc1cc2ncnc(Nc3ccc(Oc4ccccc4)cc3C)c2cc1OC,enzyme activity,inhibitor,,1 µM,inhibition,2%
